Results on six compounds are retold here after ChEMBL document CHEMBL1124568, “2,4-Diamino-5-benzylpyrimidines as antibacterial agents. 13. Some alkenyl derivatives with high in vitro activity against anaerobic organisms” (J Med Chem, 1989).

Converted amounts (≈) assume the structure as drawn.

Series [1] concerns Klebsiella pneumoniae. The experiment in a line: Ratio of antibacterial (Klebsiella pneumoniae CN3632) activities of compound and trimethoprim. The class given is functional. The essentials:
(§1)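 Each MIC is divided by the MIC of trimethoprim run alongside. Serial dilutions were normally 0.1, 0.3, 1, 3, 10, etc., and occasionally 1, 5 and 10. For E. coli the value is the average over six strains.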

For series [2], the target named is T1, Dihydrofolate reductase (Escherichia coli, UniProt P0ABQ4).
T1 sequence (P0ABQ4 whole entry): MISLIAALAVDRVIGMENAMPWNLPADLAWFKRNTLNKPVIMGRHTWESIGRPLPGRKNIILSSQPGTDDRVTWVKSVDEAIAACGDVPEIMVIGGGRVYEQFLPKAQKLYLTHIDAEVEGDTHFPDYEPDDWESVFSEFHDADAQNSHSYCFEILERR
The experiment in a line: In vitro inhibition of dihydrofolate reductase of Escherichia coli. The note with it: read-out: I50. The essentials:
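The E. coli DHFR assay contained 1 nM enzyme, with the lower limit for I50 arbitrarily set at 2 nM. I50 was estimated from plots of % inhibition of steady-state velocity vs log inhibitor concentration.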

Series [3] concerns Escherichia coli. The experiment in a line: Ratio of antibacterial (Escherichia coli CN314) activities of compound and trimethoprim. The class given is functional.
The target in series [4] is Bifunctional dihydrofolate reductase-thymidylate synthase (Plasmodium berghei str. ANKA, UniProt Q27713). The series is described as follows: In vitro inhibition of dihydrofolate reductase of Plasmodium berghei. To be noted: read-out: I50.
Bifunctional dihydrofolate reductase-thymidylate synthase, sequence (Q27713 whole entry): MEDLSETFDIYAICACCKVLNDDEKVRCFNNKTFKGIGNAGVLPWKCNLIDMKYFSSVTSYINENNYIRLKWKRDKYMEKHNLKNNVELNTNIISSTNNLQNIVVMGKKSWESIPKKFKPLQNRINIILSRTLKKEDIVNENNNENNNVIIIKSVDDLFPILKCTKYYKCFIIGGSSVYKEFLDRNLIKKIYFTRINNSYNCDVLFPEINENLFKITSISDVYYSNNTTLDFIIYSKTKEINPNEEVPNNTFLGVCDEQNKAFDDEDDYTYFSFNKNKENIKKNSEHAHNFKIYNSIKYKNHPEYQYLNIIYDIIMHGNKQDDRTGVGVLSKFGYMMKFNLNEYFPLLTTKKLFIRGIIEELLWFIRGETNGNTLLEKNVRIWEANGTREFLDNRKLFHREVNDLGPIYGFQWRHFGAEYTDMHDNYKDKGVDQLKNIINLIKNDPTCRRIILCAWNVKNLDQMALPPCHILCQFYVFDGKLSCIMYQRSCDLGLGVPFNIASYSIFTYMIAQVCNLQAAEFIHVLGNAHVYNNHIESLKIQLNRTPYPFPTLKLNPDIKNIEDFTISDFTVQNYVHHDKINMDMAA
Series [5] has as its system Staphylococcus aureus. The series is described as follows: Ratio of antibacterial (Staphylococcus aureus CN491) activities of compound and trimethoprim. The class given is functional. The essentials:
as §1

Series [6] deals with T2, Dihydrofolate reductase (Rattus norvegicus, UniProt Q920D2).
T2 sequence (Q920D2 whole entry): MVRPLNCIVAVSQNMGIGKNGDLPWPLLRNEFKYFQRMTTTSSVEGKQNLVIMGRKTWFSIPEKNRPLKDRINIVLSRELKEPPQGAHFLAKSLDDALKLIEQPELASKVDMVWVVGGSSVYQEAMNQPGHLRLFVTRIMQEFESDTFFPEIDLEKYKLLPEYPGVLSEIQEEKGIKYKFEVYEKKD
The experiment in a line: In vitro inhibition of rat liver dihydrofolate reductase. The note with it: read-out: I50.

In series [7] the test system is Streptococcus pyogenes. The experiment in a line: Ratio of antibacterial (Streptococcus pyogenes CN10) activities of compound and trimethoprim.
In series [8] the test system is Shigella dysenteriae. The experiment in a line: (§2) Ratio of antibacterial (Shigella dysentariae CN513) activities of compound and trimethoprim. The class given is functional.
Another series deals with Salmonella. The experiment in a line: Ratio of antibacterial (Salmonella typhi CN512) activities of compound and trimethoprim. It counts as functional, salmonella typhosa.
For series [9], the system named is Klebsiella aerogenes. The experiment in a line: Ratio of antibacterial (Enterobacter aerogenes, 2201/86) activities of compound and trimethoprim. The class given is functional. The procedure, abridged: as §1
Series [10] relates to Proteus vulgaris. The series is described as follows: Ratio of antibacterial (Proteus vulgaris CN329) activities of compound and trimethoprim. The class given is functional. The procedure, abridged: as §1
The target in series [11] is T1, Dihydrofolate reductase. The experiment in a line: Antibacterial activity against Escherichia coli DHFR. The procedure, abridged:
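E. coli DHFR assay with 1 nM enzyme. I50 is the inhibitor concentration that halves the standard-assay velocity. […] Apparent Ki for some inhibitors was obtained by the Henderson method.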

For series [12], the system named is Klebsiella pneumoniae. The series is described as follows: Antibacterial (Klebsiella pneumoniae CN3632) activity compared to trimethoprim. It counts as functional. The essentials:
as §1

Another series relates to Serratia marcescens. The series is described as follows: Antibacterial (Serratia marcescens CN2398) activity compared to trimethoprim. The class given is functional. The essentials: as §1
The next series concerns Pasteurella multocida. The experiment in a line: Antibacterial (Pasteurella multocides ATCC 6587) activity compared to trimethoprim. It counts as functional. The essentials: as §1
For series [13], the system named is Mycolicibacterium smegmatis. The experiment in a line: Antibacterial (Mycobacterium smegmatis S3254) activity compared to trimethoprim. It counts as functional. The procedure, abridged: as §1
Another series relates to Fusobacterium nucleatum. The series is described as follows: Ratio of antibacterial (Fusobacterium nucleatum) activities compared to that of trimethoprim and metronidazole. It counts as functional.
Series [14] relates to Klebsiella aerogenes. The experiment in a line: Antibacterial (Enterobacter aerogenes 2201/86) activity compared to trimethoprim. It counts as functional. The procedure, abridged:
as §1

A further series concerns Clostridium perfringens. The series is described as follows: Ratio of antibacterial (Clostridium perfringens) activities compared to that of trimethoprim and metronidazole. It counts as functional.
Series [15] concerns Escherichia coli. The series is described as follows: Antibacterial (Escherichia coli) activity compared to trimethoprim. It counts as functional. The procedure, abridged:
as §1

Series [16] has as its system Staphylococcus aureus. The experiment in a line: Antibacterial (Staphylococcus aureus CN491) activity compared to trimethoprim. It counts as functional. The procedure, abridged:
as §1

Series [17] in a line: Antibacterial (Salmonella typhi CN512) activity compared to trimethoprim. It counts as functional, salmonella typhosa.
In another series the test system is Clostridioides difficile. The experiment in a line: Ratio of antibacterial (Clostridium difficile) activities compared to that of trimethoprim and metronidazole. It counts as functional.
Series [18] deals with Streptococcus pyogenes. The experiment in a line: Antibacterial ([…] CN10) activity compared to trimethoprim. The class given is functional. The procedure, abridged:
as §1

The test system of another series is Phocaeicola vulgatus. The experiment in a line: Ratio of antibacterial (Bacteroides vulgatus) activities compared to that of trimethoprim and metronidazole. The class given is functional.
The test system of another series is Shigella flexneri. The experiment in a line: Antibacterial (Shigella flexneri CN6007) activity compared to trimethoprim. The class given is functional. The essentials: as §1
The test system of series [19] is Bacteroides thetaiotaomicron. The experiment in a line: Ratio of antibacterial (Bacteroides thetaiotaomicron) activities compared to that of trimethoprim and metronidazole. It counts as functional.
Series [20] has as its system Proteus vulgaris. The series is described as follows: Antibacterial (Proteus vulgaris CN329) activity compared to trimethoprim. It counts as functional. The procedure, abridged: as §1
In series [21] the target is Dihydrofolate reductase (Staphylococcus aureus, UniProt P0A017). The experiment in a line: Antibacterial activity against Staphylococcus aureus DHFR. The essentials:
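S. aureus (strain S8862) DHFR was partially purified by ammonium sulfate fractionation and gel filtration. The assay used 0.1 M imidazole chloride pH 6.4, 12 mM mercaptoethanol, 60 µM NADPH and 45 µM dihydrofolate at 30 °C, read at 340 nm. Enzyme, NADPH and inhibitor were preincubated 2 min before dihydrofolate was added. I50 came from % inhibition vs log[inhibitor] plots of steady-state velocities.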

For series [22], the system named is Shigella dysenteriae. The series is described as §2.
Series [23] is described as follows: Half-life in dogs Plasma. The class given is ADME, organism-based, Canis lupus familiaris. To be noted: dog. The procedure, abridged: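 Two fasted (18 h) male beagles received 5 mg/kg […] (free base), co-dosed with 5 mg/kg trimethoprim in propylene glycol. Jugular plasma was sampled from 0.17 to 24 h. Drug was extracted, separated by TLC and read by fluorescence densitometry. t1/2 came from least-squares linear regression of the postabsorption segment of the plasma curve.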

Dihydrofolate reductase (Staphylococcus aureus, UniProt P0A017), sequence (P0A017 whole entry): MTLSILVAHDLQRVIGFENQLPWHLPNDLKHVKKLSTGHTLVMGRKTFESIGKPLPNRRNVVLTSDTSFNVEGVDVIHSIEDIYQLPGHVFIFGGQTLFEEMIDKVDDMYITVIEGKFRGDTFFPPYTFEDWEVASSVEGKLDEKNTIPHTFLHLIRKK

As to `CCc1cc(Cc2cnc(N)nc2N)cc2c1OC(C)C2` (centres undefined), the MIC (usually the least concentration at which growth counts as inhibited) in the series on Klebsiella pneumoniae [1] came to 30 µg/mL; in the series on Escherichia coli [3], 30 µg/mL; with Staphylococcus aureus [5], 1 µg/mL; in the series on Streptococcus pyogenes [7], 1 µg/mL; in the series with Shigella dysenteriae [8], 30 µg/mL; in the series on Salmonella, 30 µg/mL. In addition, the MIC in the series on Klebsiella aerogenes [9] and in the series with Proteus vulgaris [10] was 30 µg/mL in each case. The results for the IC50 (on Dihydrofolate reductase [2]; in series [4]; on Dihydrofolate reductase [6]) were 19 nM, 100 nM and 11000 nM, respectively.
Regarding `CCCc1cc(Cc2cnc(N)nc2N)cc(CCC)c1O`, the Ki (commonly a measure of affinity in units of concentration, obtained from inhibition or displacement) on Dihydrofolate reductase [11] came to 1.7 nM.
On to `C=CCc1cc(Cc2cnc(N)nc2N)cc(CC=C)c1OC`, for which the MIC was over 10 µg/mL with Klebsiella pneumoniae [12]; over 10 µg/mL against Serratia marcescens; 20 µg/mL (≈ 64.4 µM) in the series on Pasteurella multocida; 10 µg/mL (≈ 32.2 µM) in series [13]; 0.8 µg/mL with Fusobacterium nucleatum; 100 µg/mL (≈ 322 µM) in the series on Klebsiella aerogenes [14]. Moreover, the MIC in the series with Clostridium perfringens is 25 µg/mL; in the series on Escherichia coli [15], 72 µg/mL (≈ 232 µM); in the series with Staphylococcus aureus [16], 5 µg/mL (≈ 16.1 µM); in series [17], 100 µg/mL (≈ 322 µM); in the series with Clostridioides difficile, over 25 µg/mL; with Streptococcus pyogenes [18], 1 µg/mL (≈ 3.22 µM). Also, the MIC with Phocaeicola vulgatus was 0.2 µg/mL; with Shigella flexneri it was 100 µg/mL (≈ 322 µM); in [19] it was 0.2 µg/mL; in the series with Proteus vulgaris [20], 100 µg/mL (≈ 322 µM). On Dihydrofolate reductase [6], the IC50 was 18000 nM. On Dihydrofolate reductase [21], this compound displayed an inhibitory constant (Ki) of 2.1 nM.
With `COc1cc(Cc2cnc(N)nc2N)cc(OC)c1OC` [TRIMETHOPRIM], the MIC in the series with Klebsiella pneumoniae [12] was 1 µg/mL (≈ 3.44 µM); against Pasteurella multocida, 1 µg/mL (≈ 3.44 µM); in the series on Fusobacterium nucleatum it was 0.8 µg/mL; with Klebsiella aerogenes [14] it was 1 µg/mL (≈ 3.44 µM); with Clostridium perfringens it was over 25 µg/mL; in the series with Escherichia coli [15], 1 µg/mL (≈ 3.44 µM). Further, the MIC with Staphylococcus aureus [16] was 1 µg/mL (≈ 3.44 µM); in [17] it was 1 µg/mL (≈ 3.44 µM); in the series with Clostridioides difficile it was over 25 µg/mL; against Streptococcus pyogenes [18], 1 µg/mL (≈ 3.44 µM); in the series with Phocaeicola vulgatus, 6.2 µg/mL; in [19] it was 12.5 µg/mL. The MIC in the series with Shigella dysenteriae [22] was found to be 1 µg/mL; with Proteus vulgaris [20], 1 µg/mL (≈ 3.44 µM). In addition, in [23], the half-life (usually how long it takes for the measured level to halve) is 3.44 h.
In the case of `C=CCc1cc(Cc2cnc(N)nc2N)cc(CCC)c1OC`, the MIC in the series with Klebsiella pneumoniae [12] is 100 µg/mL (≈ 320 µM); against Serratia marcescens it was over 10 µg/mL; with Pasteurella multocida it was 10 µg/mL (≈ 32 µM); in [13] it was 0.5 µg/mL (≈ 1.6 µM); in the series with Fusobacterium nucleatum, 0.8 µg/mL; in the series with Klebsiella aerogenes [14], 100 µg/mL (≈ 320 µM). The MIC came out at 12.5 µg/mL with Clostridium perfringens; 38 µg/mL (≈ 122 µM) against Escherichia coli [15]; 1 µg/mL (≈ 3.2 µM) with Staphylococcus aureus [16]; 100 µg/mL (≈ 320 µM) in series [17]; 25 µg/mL in the series with Clostridioides difficile; 2 µg/mL (≈ 6.4 µM) in the series on Streptococcus pyogenes [18]. In addition, the MIC is 0.2 µg/mL in the series with Phocaeicola vulgatus, 100 µg/mL (≈ 320 µM) in the series on Shigella flexneri, 0.1 µg/mL in [19] and over 50 µg/mL with Proteus vulgaris [20]. On Dihydrofolate reductase [11], this compound gave a Ki of 1.6 nM. The IC50 on Dihydrofolate reductase [6] was determined as 15000 nM.
Consider `CCCc1cc(Cc2cnc(N)nc2N)cc2c1OC(C)C2C` (centres undefined), for which the MIC in the series with Klebsiella pneumoniae [1] stood at 100 µg/mL; in the series on Escherichia coli [3] it was 30 µg/mL; in the series on Staphylococcus aureus [5], 1 µg/mL; with Streptococcus pyogenes [7], 1 µg/mL; in the series with Shigella dysenteriae [8] it was 100 µg/mL; in the series on Salmonella, 100 µg/mL. For the same compound, the MIC in the series with Klebsiella aerogenes [9] stood at 30 µg/mL; in the series on Proteus vulgaris [10] it was 100 µg/mL. For the same compound, the IC50 at Dihydrofolate reductase [2] is 13 nM; in series [4], 12 nM; on Dihydrofolate reductase [6], 2040 nM.
